Converted amounts (≈) assume the structure as drawn.

This note sets out measurements from ChEMBL document CHEMBL3045981, “Synthesis and insecticidal activities of novel N-sulfenyl-N'-tert-butyl-N,N'-diacylhydrazines. 2. N-substituted phenoxysulfenate derivatives” (2008).

Holding throughout (type): functional
The subject of experiment [1] is Mythimna separata. In words: Stomach toxicity against Mythimna separata (Oriental armyworm) fourth-instar larvae reared on compound pre-treated corn leaves assessed as insect mortality at 5 mg/kg measured 4 days post compound treatment.
The subject of experiment [2] is Mythimna separata. The experiment in a line: Stomach toxicity against Mythimna separata (Oriental armyworm) fourth-instar larvae reared on compound pre-treated corn leaves assessed as insect mortality at 2.5 mg/kg measured 4 days post compound treatment.
The subject of experiment [3] is Mythimna separata. The experiment in a line: Stomach toxicity against Mythimna separata (Oriental armyworm) fourth-instar larvae reared on compound pre-treated corn leaves assessed as insect mortality at 10 mg/kg measured 4 days post compound treatment.
For experiment [4], the system named is Mythimna separata. The experiment in a line: Stomach toxicity against Mythimna separata (Oriental armyworm) fourth-instar larvae reared on compound pre-treated corn leaves assessed as insect mortality at 25 mg/kg measured 4 days post compound treatment.
Experiment [5] relates to Mythimna separata. The experiment in a line: Stomach toxicity against Mythimna separata (Oriental armyworm) fourth-instar larvae reared on compound pre-treated corn leaves assessed as insect mortality at 50 mg/kg measured 4 days post compound treatment.
Experiment [6] relates to Spodoptera litura. In words: Contact toxicity against Spodoptera litura fourth-instar larvae exposed to compound on thoracic tergite region assessed as insect mortality measured 48 hr post compound treatment. The procedure, abridged:
(§1)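 Topical application: each fourth-instar larva received 1 µL of acetone dilution on the thoracic tergite via automatic microapplicator; five to seven concentrations. Acetone-only control. Usually 40 insects per dose, four replicates. Larvae returned to standard rearing at 25 ± 1 °C. Mortality read 48 h after treatment, Abbott-corrected, and LD50 (median lethal dose) derived.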

Experiment [7] concerns Ostrinia furnacalis. The experiment in a line: Contact toxicity against Ostrinia furnacalis (Asian corn borer) fourth-instar larvae exposed to compound on thoracic tergite region assessed as insect mortality measured 48 hr post compound treatment. The procedure, abridged: as §1
For experiment [8], the system named is Spodoptera litura. In words: Stomach toxicity against Spodoptera litura third-instar larvae reared on compound pre-treated cabbage leaves assessed as insect mortality measured 3 days post compound treatment. The procedure, abridged:
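Leaf-dip: cabbage leaf discs (5 cm × 3 cm) dipped 3 s in test solution, air-dried, placed singly in 80 cm³ boxes. Five third-instar larvae per disc. Water- and acetone-treated leaves as controls. Held at 25 ± 1 °C. Mortality scored on a dead/alive basis 3 days after treatment and Abbott-corrected.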

Experiment [9] relates to Helicoverpa armigera. In words: Contact toxicity against Helicoverpa armigerafourth-instar larvae exposed to compound on thoracic tergite region assessed as insect mortality measured 48 hr post compound treatment. The procedure, abridged:
as §1

Turning to `CCc1ccc(C(=O)N(N(SOc2ccc(C)cc2)C(=O)c2cc(C)cc(C)c2)C(C)(C)C)cc1`, in [1], the mortality at 5 mg/kg was determined as 100%. The mortality at 2.5 mg/kg in experiment [2] was found to be 30%.
Taken in the same sequence, the figures for `CCc1ccc(C(=O)N(N(SOc2ccc(C)c(C)c2)C(=O)c2cc(C)cc(C)c2)C(C)(C)C)cc1` were 70% and 10%.
The like results for `CCc1ccc(C(=O)N(N(SOc2ccccc2OC)C(=O)c2cc(C)cc(C)c2)C(C)(C)C)cc1` were, in that order, 90% and 80%.
The like results for `CCc1ccc(C(=O)N(N(SOc2cccc(OC)c2)C(=O)c2cc(C)cc(C)c2)C(C)(C)C)cc1` were, in that order, 100% and 50%.
Consider `CCc1ccc(C(=O)N(N(SOc2ccc(OC)cc2)C(=O)c2cc(C)cc(C)c2)C(C)(C)C)cc1`, for which, in [1], the mortality at 5 mg/kg was 100%. Moreover, in experiment [2], the mortality at 2.5 mg/kg worked out at 80%.
Taken in the same sequence, the figures for `CCc1ccc(C(=O)N(N(SOc2ccccc2C(=O)OC)C(=O)c2cc(C)cc(C)c2)C(C)(C)C)cc1` were 100% and 60%.
Taken in the same sequence, the figures for `CCc1ccc(C(=O)N(N(SOc2cccc(C(=O)OC)c2)C(=O)c2cc(C)cc(C)c2)C(C)(C)C)cc1` were 90% and 80%.
Consider `CCc1ccc(C(=O)N(N(SOc2ccc(C(=O)OC)cc2)C(=O)c2cc(C)cc(C)c2)C(C)(C)C)cc1`, for which the mortality at 5 mg/kg in experiment [1] worked out at 100%. Also, the mortality at 2.5 mg/kg in [2] was determined as 100%.
Turning to `CCc1ccc(C(=O)N(N(SOc2ccc(-c3ccccc3)cc2)C(=O)c2cc(C)cc(C)c2)C(C)(C)C)cc1`, the mortality at 5 mg/kg in [1] came out at 100%. Further, the mortality at 2.5 mg/kg in experiment [2] amounted to 90%.
For `Cc1cc(C)cc(C(=O)N(N(SOc2ccc(Cl)cc2)C(=O)c2ccc3c(c2C)OC(C)C3)C(C)(C)C)c1` (stereo not drawn), the mortality at 5 mg/kg in [1] was determined as 100%. Further, the mortality at 2.5 mg/kg in experiment [2] is 90%.
Taken in the same sequence, the figures for `COc1cccc(C(=O)N(N(SOc2ccc(Cl)cc2)C(=O)c2cc(C)cc(C)c2)C(C)(C)C)c1C` were 100% and 100%.
`CC(C)(C)N(C(=O)c1ccc(Cl)cc1)N(SOc1ccc(Cl)cc1)C(=O)c1ccccc1`: the mortality at 10 mg/kg in [3] came to 100%. In addition, the mortality at 5 mg/kg in experiment [1] amounted to 30%. Also, the mortality at 25 mg/kg in [4] turned out to be 100%. For the same compound, in [2], the mortality at 2.5 mg/kg amounted to 0%.
Regarding `CC(C)(C)N(C(=O)c1ccccc1)N(SOc1ccccc1)C(=O)c1ccccc1`, the mortality at 10 mg/kg in experiment [3] turned out to be 0%. Moreover, the mortality at 25 mg/kg in [4] was 100%. The mortality at 50 mg/kg in experiment [5] amounted to 100%.
For the compound `CC(C)(C)N(C(=O)c1ccccc1)N(SOc1ccc(Cl)cc1)C(=O)c1ccccc1`, the mortality at 10 mg/kg in experiment [3] amounted to 0%. The mortality at 25 mg/kg in experiment [4] was found to be 100%. Besides, the mortality at 50 mg/kg in experiment [5] turned out to be 100%.
Turning to `Cc1ccc(OSN(C(=O)c2ccccc2)N(C(=O)c2ccccc2)C(C)(C)C)cc1`, the mortality at 10 mg/kg in experiment [3] was determined as 10%. For the same compound, the mortality at 25 mg/kg in experiment [4] is 80%. For the same compound, in experiment [5], the mortality at 50 mg/kg was found to be 100%.
In the case of `CCc1ccc(C(=O)N(N(SOc2ccccc2)C(=O)c2cc(C)cc(C)c2)C(C)(C)C)cc1`, the mortality at 10 mg/kg in experiment [3] came out at 100%. In addition, the mortality at 5 mg/kg in [1] amounted to 90%. Moreover, the mortality at 25 mg/kg in experiment [4] amounted to 100%. Besides, the mortality at 2.5 mg/kg in experiment [2] amounted to 70%. For the same compound, in [5], the mortality at 50 mg/kg is 100%.
As for `CCc1ccc(C(=O)N(N(SOc2ccccc2Br)C(=O)c2cc(C)cc(C)c2)C(C)(C)C)cc1`, the mortality at 5 mg/kg in [1] was 100%. The mortality at 2.5 mg/kg in experiment [2] came out at 30%.
With `CCc1ccc(C(=O)N(N(SOc2ccc(Br)cc2)C(=O)c2cc(C)cc(C)c2)C(C)(C)C)cc1`, the mortality at 5 mg/kg in experiment [1] stood at 100%. Further, in experiment [2], the mortality at 2.5 mg/kg worked out at 50%.
Taken in the same sequence, the figures for `CCc1ccc(C(=O)N(N(SOc2ccccc2Cl)C(=O)c2cc(C)cc(C)c2)C(C)(C)C)cc1` were 95% and 80%.
The like results for `CCc1ccc(C(=O)N(N(SOc2cccc(Cl)c2)C(=O)c2cc(C)cc(C)c2)C(C)(C)C)cc1` were, in that order, 90% and 80%.
The like results for `CCc1ccc(C(=O)N(N(SOc2ccc(Cl)cc2Cl)C(=O)c2cc(C)cc(C)c2)C(C)(C)C)cc1` were, in that order, 90% and 40%.
`CCc1ccc(C(=O)N(N(SOc2c(Cl)cc(Cl)cc2Cl)C(=O)c2cc(C)cc(C)c2)C(C)(C)C)cc1`: in [1], the mortality at 5 mg/kg came to 90%. The mortality at 2.5 mg/kg in experiment [2] stood at 50%.
Taken in the same sequence, the figures for `CCc1ccc(C(=O)N(N(SOc2ccccc2C)C(=O)c2cc(C)cc(C)c2)C(C)(C)C)cc1` were 100% and 60%.
Take `CCc1ccc(C(=O)N(N(SOc2cccc(C)c2)C(=O)c2cc(C)cc(C)c2)C(C)(C)C)cc1`: the mortality at 5 mg/kg in experiment [1] turned out to be 95%. Besides, in [2], the mortality at 2.5 mg/kg is 70%.
On to `Cc1cc(C)cc(C(=O)N(NC(=O)c2ccc3c(c2C)OC(C)C3)C(C)(C)C)c1` (stereo not drawn) [FUXIAN], for which, in experiment [1], the mortality at 5 mg/kg was 100%. Moreover, in experiment [2], the mortality at 2.5 mg/kg is 90%.
In the case of `CC(C)(C)N(NC(=O)c1ccc(Cl)cc1)C(=O)c1ccccc1` [HALOFENOZIDE], in experiment [1], the mortality at 5 mg/kg came out at 70%. The mortality at 2.5 mg/kg in [2] came out at 10%. Moreover, the mortality at 50 mg/kg in [5] is 100%.
Take `COc1cccc(C(=O)NN(C(=O)c2cc(C)cc(C)c2)C(C)(C)C)c1C` [METHOXYFENOZIDE]: the mortality at 5 mg/kg in [1] is 100%. In addition, the mortality at 2.5 mg/kg in experiment [2] came out at 100%.
Regarding `CC(C)(C)N(NC(=O)c1ccccc1)C(=O)c1ccccc1` [RH-5849], the mortality at 10 mg/kg in [3] amounted to 0%. Besides, the mortality at 25 mg/kg in experiment [4] stood at 70%. Moreover, the mortality at 50 mg/kg in [5] is 100%.
Take `CCc1ccc(C(=O)NN(C(=O)c2cc(C)cc(C)c2)C(C)(C)C)cc1` [TEBUFENOZIDE]: the LD50 is 527 mg/kg in [6], 59.4 mg/kg in [7] and 1310 mg/kg in [9]. The mortality at 10 mg/kg in [3] amounted to 100%. Further, in experiment [1], the mortality at 5 mg/kg came out at 95%. In addition, the mortality at 2.5 mg/kg in experiment [2] was determined as 55%. Moreover, the LC50 in [8] amounted to 11.2 µg/mL (≈ 31.7 µM).

For orientation: mortality means the share of the test organisms that died. The term LD50 denotes the dose expected to kill half of the subjects tested. In general, LC50 refers to the concentration lethal to half of the exposed cells or organisms.
